ChEMBL document CHEMBL5370635, “Structure-Based Design and Synthesis of Potent and Selective KRAS G12D Inhibitors” (ACS Med Chem Lett, 2023)
pIC50: −log10 of the molar value.

Legend:
GTPase KRas [1] = target: T1, GTPase KRas (Homo sapiens, UniProt P01116, G12D); experiment: Inhibition of KRAS G12D mutant in human ASPC1 cells assessed as reduction in ERK phosphorylation measured after 4 hrs by HTRF assay; format: cell-based
GTPase KRas [2] = target: T2, GTPase KRas (Homo sapiens, UniProt P01116); experiment: (§1) Inhibition of wild-type GDP-bound biotinylated-KRAS (unknown origin) assessed as suppression of SOS1-mediated nucleotide exchange by measuring reduction in KRAS-RAF RBD complex formation preincubated for 60 mins followed by SOS1 addition and further incubated for 60 mins and subsequent addition of KRAS-RAF RBD mixture measured after 30 to 60 mins by FRET assay
[3] = test system: GTPase KRas (Homo sapiens), P01116 [G12D]; experiment: Thermal stabilization of GDP-bound KRAS G12D mutant (1 to 169 residues) (unknown origin) assessed as melting temperature incubated for 1 hrs by differential scanning fluorimetry assay
GTPase KRas [4] = target: T1, GTPase KRas; experiment: as §1, with “of” for “of wild-type”, “biotinylated-KRAS G12D mutant (1 to 169 residues)” for “biotinylated-KRAS”, “KRAS G12D mutant-RAF” for “KRAS-RAF”
GTPase KRas [5] = target: T2, GTPase KRas; experiment: Thermal stabilization of wild-type GDP-bound KRAS (1 to 169 residues) (unknown origin) assessed as melting temperature incubated for 1 hrs by differential scanning fluorimetry assay
HPAC = experiment: Antiproliferative activity against human HPAC cells assessed as reduction in cell viability measured after 5 days by Cell-Titer Glo assay; format: functional, cell-based; conditions: 120 h
SK-LU-1 = experiment: Antiproliferative activity against human SK-LU-1 cells assessed as reduction in cell viability measured after 5 days by Cell-Titer Glo assay; format: functional, cell-based; conditions: SK-LU-1, 120 h
[6] = Antiproliferative activity against human SNU-1033 cells assessed as reduction in cell viability measured after 5 days by Cell-Titer Glo assay; format: functional, cell-based; conditions: SNU-1033, 120 h
[7] = Antiproliferative activity against human GP2d cells assessed as reduction in cell viability measured after 5 days by Cell-Titer Glo assay; format: functional, cell-based; conditions: 120 h
HPAF-II = experiment: Antiproliferative activity against human HPAF-II cells assessed as reduction in cell viability measured after 5 days by Cell-Titer Glo assay; format: functional, cell-based; conditions: 120 h
ASPC1 [8] = experiment: Antitumor activity against human ASPC1 cells xenografted in mouse assessed as tumor regression at 20 mg/kg bid for 28 days relative to control; format: functional; conditions: time 28 day
How it was run: (§2)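 Mice bearing AsPC-1 (KRAS G12D pancreatic ductal adenocarcinoma) xenografts were given repeated twice-daily doses of 3, 10 or 20 mg/kg alongside a vehicle control group, with n = 8 per group. Tumor growth inhibition or regression was assessed against vehicle, with body weight also tracked. Group means were reported with SEM, and P values were calculated versus vehicle.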

ASPC1 [9] = experiment: Antiproliferative activity against human ASPC1 cells assessed as reduction in cell viability measured after 5 days by Cell-Titer Glo assay; format: functional, cell-based; conditions: ASPC1, 120 h
How it was run: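 AsPC-1 PDAC cells (KRAS G12D) grown in three-dimensional culture; viability read by Cell-Titer Glo luminescence.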

ASPC1 [10] = experiment: Antitumor activity against human ASPC1 cells xenografted in mouse assessed as inhibition of tumor growth at 10 mg/kg bid for 28 days relative to control; format: functional; conditions: ASPC1, 672 h, time 28 day, read-out: TGI; how it was run: as §2
[11] = Antiproliferative activity against human Panc 04.03 cells assessed as reduction in cell viability measured after 5 days by Cell-Titer Glo assay; format: functional, cell-based; conditions: Panc 04.03, 120 h
[12] = Antiproliferative activity against RAS initiative G12D cells assessed as reduction in cell viability after 5 days of treatment by Cell-Titer Glo assay; format: functional, cell-based; conditions: Homo sapiens, 120 h
LS-513 = experiment: Antiproliferative activity against human LS-513 cells assessed as reduction in cell viability measured after 5 days by Cell-Titer Glo assay; format: functional, cell-based; conditions: LS-513, 120 h
AGS = experiment: Antiproliferative activity against human AGS cells assessed as reduction in cell viability measured after 5 days by Cell-Titer Glo assay; format: functional, cell-based; conditions: 120 h
ASPC1 [13] = experiment: Antitumor activity against human ASPC1 cells xenografted in mouse assessed as inhibition of tumor growth at 3 mg/kg bid for 28 days relative to control; format: functional; conditions: ASPC1, 672 h, time 28 day, read-out: TGI; how it was run: as §2
[14] = Antiproliferative activity against RAS initiative wild-type cells assessed as reduction in cell viability after 5 days of treatment by Cell-Titer Glo assay; format: functional, cell-based; conditions: Homo sapiens, 120 h
[15] = Toxicity in human ASPC1 cell xenografted mouse at 3 to 20 mg/kg bid administered for 28 days; format: organism-based; conditions: in vivo, 672 h, dose 3-20 mg/kg, time 28 day
How it was run: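 Mice bearing AsPC-1 KRAS G12D PDAC xenografts dosed BID at 3, 10 or 20 mg/kg alongside a vehicle control group. Body weight change tracked over the treatment period together with tumour growth. Group means, n = 8, with SEM.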

[16] = Selectivity ratio of IC50 for RAS initiative wild-type cells to IC50 for RAS initiative G12D cells; format: functional
Homo sapiens = organism: Homo sapiens; experiment: Selectivity ratio of IC50 for wild-type GDP-bound biotinylated-KRAS (unknown origin) to IC50 for GDP-bound biotinylated-KRAS G12D mutant (1 to 169 residues) (unknown origin)
ASPC1 [17] = experiment: Antitumor activity against human ASPC1 cells xenografted in mouse assessed as inhibition of tumor growth at 20 mg/kg bid for 28 days relative to control; format: functional; set-up: scale not given: the % may be the effect or the level left; conditions: time 28 day; how it was run: as §2

| SMILES | pIC50 (GTPase KRas [1]) | pIC50 (GTPase KRas [2]) | ΔTm [3] | pIC50 (GTPase KRas [4]) | ΔTm (GTPase KRas [5]) | other results |
| --- | --- | --- | --- | --- | --- | --- |
| Nc1nc2c(-c3c(Cl)cc4c(N5C[C@H]6CC[C@@H](C5)N6)nc(OC[C@@]56CCCN5C[C@H](F)C6)nc4c3F)ccc(F)c2s1 | 6.83 | 7.40 | 14.7 °C | 8.42 | 7.2 °C |  |
| N#Cc1c(N)sc2c(F)ccc(-c3c(C(F)(F)F)cc4c(N5C[C@H]6CC[C@@H](C5)N6)nc(OC[C@@]56CCCN5C[C@H](F)C6)nc4c3F)c12 | 8.68 | 8.41 | 20.8 °C | 9.07 | 8.3 °C | pIC50 (HPAC): 8.74; pIC50 (SK-LU-1): 9.30; pIC50 [6]: 6.21; pIC50 [7]: 9.70; pIC50 (HPAF-II): 8.14; Activity (ASPC1 [8]): 54%; pIC50 (ASPC1 [9]): 8.46; inhibition in vivo at 10 mg/kg (ASPC1 [10]): 77%; pIC50 [11]: 7.97; pIC50 [12]: 8.24; pIC50 (LS-513): 8.70; pIC50 (AGS): 9.15; inhibition in vivo at 3 mg/kg (ASPC1 [13]): 51%; pIC50 [14]: 6.01; Activity [15]: Non-Toxic; Ratio IC50 [16]: >100 |
| Cc1cc(N)nc(-c2c(Cl)cc3c(N4C[C@H]5CC[C@@H](C4)N5)nc(OCC45CCCN4CCC5)nc3c2F)c1C(F)(F)F | 6.03 | 6.67 | 10.9 °C | 8.68 | 4.6 °C |  |
| N#Cc1c(N)sc2c(F)ccc(-c3c(Cl)cc4c(N5C[C@H]6CC[C@@H](C5)N6)ncnc4c3F)c12 | 5.97 | < 6.00 | 7.4 °C | 8.27 | 3.7 °C | Ratio IC50 (Homo sapiens): 188 |
| N#Cc1c(N)sc2c(F)ccc(-c3c(Cl)cc4c(N5C[C@H]6CC[C@@H](C5)N6)nc(OC[C@@]56CCCN5C[C@H](F)C6)nc4c3F)c12 | 8.37 | 8.38 | 20.2 °C | 9.01 | 13.4 °C | pIC50 (HPAC): 8.47; pIC50 (SK-LU-1): 8.85; pIC50 [6]: 5.72; pIC50 [7]: 9.70; pIC50 (HPAF-II): 7.85; pIC50 (ASPC1 [9]): 7.82; pIC50 [11]: 7.23; pIC50 [12]: 7.48; pIC50 (LS-513): 8.12; pIC50 (AGS): 8.92; pIC50 [14]: 5.46; Ratio IC50 [16]: >100 |
| N#Cc1c(N)sc2c(F)ccc(-c3c(Cl)cc4c(N5C[C@H]6CC[C@@H](C5)N6)nc(OCC5(CN6CC[C@@H](F)C6)CC5)nc4c3F)c12 | 7.52 | 8.04 | 17.8 °C | 9.00 | 12 °C |  |
| Cc1cc(N)nc(-c2c(Cl)cc3c(N4CCNC[C@@H]4C)nc(OC[C@@H]4CCCN4C)nc3c2F)c1C(F)(F)F | < 5.00 | < 6.00 | 2.6 °C | 7.11 | 1.4 °C |  |
| N#Cc1c(N)sc2c(F)ccc(-c3cc4nc(OC[C@@]56CCCN5C[C@H](F)C6)nc(N5C[C@H]6CC[C@@H](C5)N6)c4cc3Cl)c12 | 7.37 | 7.94 | 16 °C | 8.82 | 9.4 °C |  |
| Nc1cc2cccc(F)c2c(-c2c(Cl)cc3c(N4C[C@H]5CC[C@@H](C4)N5)nc(OC[C@@]45CCCN4C[C@H](F)C5)nc3c2F)n1 | 5.99 | < 6.00 | 7.4 °C | 8.22 | 2.2 °C |  |
| C#Cc1c(F)ccc2cc(O)cc(-c3ncc4c(N5C[C@H]6CC[C@@H](C5)N6)nc(OC[C@@]56CCCN5C[C@H](F)C6)nc4c3F)c12 [MRTX-1133] |  |  |  |  |  | pIC50 (HPAC): 8.38; pIC50 (SK-LU-1): 8.57; pIC50 [6]: 5.30; pIC50 [7]: 9.40; pIC50 (HPAF-II): 7.83; pIC50 (ASPC1 [9]): 7.96; inhibition in vivo at 10 mg/kg (ASPC1 [10]): 83%; pIC50 [11]: 7.56; pIC50 [12]: 7.79; pIC50 (LS-513): 8.09; pIC50 (AGS): 8.49; Activity (ASPC1 [17]): 94%; inhibition in vivo at 3 mg/kg (ASPC1 [13]): 61%; pIC50 [14]: 5.19; Activity [15]: Non-Toxic; Ratio IC50 [16]: >100 |
| Cc1cc(N)nc(-c2c(Cl)cc3c(N4C[C@H]5CC[C@@H](C4)N5)nc(OC[C@@H]4CCCN4C)nc3c2F)c1C(F)(F)F | 6.03 | < 6.00 | 7.3 °C | 8.46 | 1.9 °C | Ratio IC50 (Homo sapiens): > 286 |
| CN1CCC[C@H]1COc1nc(N2C[C@H]3CC[C@@H](C2)N3)c2cc(Cl)c(-c3ccc(F)c4sc(N)c(C#N)c34)c(F)c2n1 | 6.86 | 7.77 | 17.1 °C | 8.89 | 10.3 °C |  |
| Cc1cc(N)nc(-c2c(Cl)cc3c(N4C[C@H]5CC[C@@H](C4)N5)nc(OC[C@@]45CCCN4C[C@H](F)C5)nc3c2F)c1C(F)(F)F | 7.05 | 6.82 | 11.7 °C | 8.68 | 5.2 °C |  |
| Nc1cc2ccccc2c(-c2c(Cl)cc3c(N4C[C@H]5CC[C@@H](C4)N5)nc(OC[C@@]45CCCN4C[C@H](F)C5)nc3c2F)n1 | 5.53 | < 6.00 | 4.3 °C | 7.89 | 0.8 °C |  |
